Source: PubChem BioAssay (several laboratories)
MC4R barr agon: activates human MC4R beta-arrestin recruitment; P32245; U2OS MC4R beta-arrestin complementation, luminescence; percent of melanotan II response, DMSO zero; activation, % at 8.9 µM; 360,000 compounds, 0.98% hits; AID 540308;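 active = activation above a per-plate cutoff, the mean activation of sample wells on that plate plus 3 SD, cut at about 8% in these data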
Target sequence (P32245 whole entry, looked up): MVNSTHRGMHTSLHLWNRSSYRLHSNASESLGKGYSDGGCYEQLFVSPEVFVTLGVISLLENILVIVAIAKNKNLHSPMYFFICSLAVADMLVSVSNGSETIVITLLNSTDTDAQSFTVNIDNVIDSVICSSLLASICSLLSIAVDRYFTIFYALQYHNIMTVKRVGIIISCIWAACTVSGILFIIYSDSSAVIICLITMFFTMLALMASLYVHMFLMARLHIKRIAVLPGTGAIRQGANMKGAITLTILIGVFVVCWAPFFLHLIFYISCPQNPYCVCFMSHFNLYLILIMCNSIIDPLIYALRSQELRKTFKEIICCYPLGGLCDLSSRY
aDG glyco act: increases alpha dystroglycan glycosylation; Pro5-aDG cells, alpha-DG glycosylation AlphaScreen (IIH6); 0% Pro5, 100% B10-LARGE cell signal; activation, % at 10 µM; 360,000 compounds, 0.22% hits; AID 624168;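 active = activation of at least 8% versus controls, or a plate z-score of at least 8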;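 note: Pro5 are CHO cells carrying HIG-tagged alpha-DG that lacks glycosylation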
Tb MetRS inh: Trypanosoma brucei MetRS inhibition; purified T. brucei MetRS, ATP depletion, Kinase-Glo luminescence; inhibition, % at 11.9 µM; 360,000 compounds, 0.4% hits;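 active = inhibition above a per-plate cutoff of the control wells' mean inhibition plus 3 SD, cut at about 5.5% in these data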;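 note: 0% = DMSO wells median and 100% = median of wells with control inhibitor compound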
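technique = Kinase-Glo luminescence, ATP depletion format | system = purified MetRS (methionyl-tRNA synthetase) enzyme from Trypanosoma brucei | timing = 15 min preincubation, 2 h reaction, all 25 °C | evaluation = percent inhibition versus plate control medians | dosing = single dose, 11.9 µM final nominal, 0.9% final DMSO | also added = substrates ATP, L-methionine and bulk Escherichia coli tRNA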
NTR1 agonist: activates human neurotensin receptor 1. P30989. activation, % at 20 µM. AID 493036. NTR1-U2OS beta-arrestin-GFP spot imaging, agonist mode. 330,000 compounds, 0.17% hits;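 active = activation at or above 40% of the spot to cytoplasm intensity ratio, with at least 20 cells analyzed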;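 note: 0% = DMSO without peptide and 100% = 100 nM NTR1 peptide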
MC4R antag cAMP: human MC4R antagonism in cAMP assay; P32245; MC4R-expressing cells, MTII-stimulated cAMP, LANCE TR-FRET; inhibition, % at 6.5 µM; 360,000 compounds, 0.48% hits; AID 540295;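 active = inhibition above its plate's cutoff, the mean of tested wells on that plate plus 3 SD, cut at about 29% in these data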;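 note: 0% = Melanotan II alone and 100% = Melanotan II plus saturating MCL0020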
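Assay system: human MC4R-expressing U2OS cells; reagent: Melanotan II stimulation of cells; dosing: 6.5 µM single dose; timing: compound 30 min, challenge 1 h, detection 1 h; signal: TR-FRET cAMP assay; replicates: one well per compound, no replicates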
H9c2 TAG inh: triacylglycerol accumulation inhibition; H9c2 cells, Nile Red lipid (TAG) fluorescence; cells loaded with 200 µM oleic acid; inhibition, % at 12.5 µM; 230,000 compounds, 0.66% hits; AID 651582;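 active = pattern-corrected inhibition of lipid staining of at least 50% with the nuclear-stain viability signal not falling by more than 50%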;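 note: 0% = DMSO wells and 100% = triacsin C control wells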
NTR1 ag conf: NTR1 (human) agonism, confirmed. shares compounds with NTR1 agonist. NTR1-U2OS beta-arrestin-GFP translocation imaging. activation, % at 20 µM. 480 compounds, 38% hits. AID 504550;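 active = mean activation at 20 µM of at least 40%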;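 note: 0% = DMSO without peptide and 100% = 100 nM NTR1 peptide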
* = called active by the depositor; . = not tested or not shown. Sampled rows, rich in hits. Any-hit rate of the full collection: about 2.4%.

SMILES | MC4R barr agon | aDG glyco act | Tb MetRS inh | NTR1 agonist | MC4R antag cAMP | H9c2 TAG inh | NTR1 ag conf
CCOC(=O)C(O)(c1ccc(NC(=S)NC(=O)c2ccc(Cl)cc2Cl)c(C)c1)C(F)(F)F (stereo unspecified) | 3 | 4 | 0 | 45* | 8 | . | 11
Oc1ccc(-[n+]2c(-c3ccccc3)cc(-c3ccccc3)cc2-c2ccccc2)cc1 | 4 | 0 | -1 | 81* | 3 | 12 | 84*
COc1cc2c(cc1OC)-c1c3c(cc4c1[C@@H](C2)N(C)CC4)OCO3 | -1 | 0 | 0 | 2 | -6 | 53* | .
COc1ccc(-c2ccc3c(c2)CN(C(=O)CCc2ccccc2)Cc2cnnn2-3)cc1 | . | 0 | 0 | . | . | . | .
Cc1cc(C)cc(N2C(=O)NC(=O)/C(=C\c3cccn3-c3ccccc3)C2=O)c1 | -2 | 0 | -1 | 76* | 16 | 2 | 67*
Cc1ccccc1C(=O)N1Cc2cnnn2-c2ccccc2C1C#N (stereo unspecified) | 2 | 0 | -1 | . | 5 | -16 | .
Cc1cc(/C=C2/C(=O)NC(=O)N(Cc3ccco3)C2=O)c(C)n1-c1ccccc1 | 4 | 0 | 0 | 86* | 7 | . | 2
COc1ccc(CN2Cc3cc(N4CCOCC4)ccc3-n3nncc3C2)cc1 | . | 0 | 1 | . | . | . | .
C[C@@H]1O[C@@H](O[C@@H]2C=C3CC[C@@H]4C(CC[C@]5(C)[C@@H](c6ccc(=O)oc6)CC[C@]45O)[C@@]3(C)CC2)[C@H](O)[C@H](O)[C@H]1O (stereo partly specified) | 38* | 0 | 0 | -1 | 11 | 8 | .
Cc1cccc(C)c1-n1nnnc1C(c1cccs1)N1CCC2(CC1)C(=O)NCN2c1ccccc1 (stereo unspecified) | . | 0 | 0 | . | . | . | .
CN1C(=O)/C(=C/c2cccn2-c2ccc3ccccc3c2)C(=O)NC1=S | -1 | 1 | 1 | 46* | 16 | -5 | 66*
CCOP(=O)(OCC)OCC | 0 | 0 | 0 | -1 | 6 | . | .
CC(C)c1ccc(N2C(=O)NC(=O)/C(=C\C=C\c3ccco3)C2=O)cc1 | . | . | . | 42* | . | . | 52*
COC(=O)C(O)(c1ccc(NC(=S)NC(=O)c2ccc(Cl)cc2Cl)c(C)c1)C(F)(F)F (stereo unspecified) | -1 | 1 | 0 | 15 | -4 | . | .
CC(C)CC(=O)NC(Oc1ccc(Cl)cc1)C(Cl)(Cl)Cl (stereo unspecified) | 8.5* | 0 | 0 | 1 | 12 | -12 | .
Cc1ccc(OC(=O)N(C)C[C@@H]2OCc3cnnn3CCCC(=O)N([C@@H](C)CO)C[C@H]2C)cc1 | -2 | 0 | -1 | . | 2 | 5 | .
O=C1NC(=O)N(Cc2ccco2)C(=O)/C1=C/c1ccc(-c2cccc([N+](=O)[O-])c2)o1 | -1 | 0 | 0 | 58* | 31* | . | .
C=C1C(=O)O[C@@H]2C[C@@H](C)[C@@H]3C=CC(=O)[C@@]3(C)[C@@H](O)[C@H]12 | -1 | 0 | -2 | 4 | -25 | 72* | .
CC(C)(C)n1nnnc1C(c1cccs1)N1CCC2(CC1)C(=O)NCN2c1ccccc1 (stereo unspecified) | . | 0 | 0 | . | . | . | .
C[C@@H]1O[C@@H](O[C@@H]2C=C3CCC4C(CC[C@]5(C)[C@@H](c6ccc(=O)oc6)CC[C@]45O)[C@@]3(C)CC2)[C@H](O)[C@H](O)[C@H]1O (stereo partly specified) | 25* | 0 | -1 | -1 | 3 | -7 | .
O=c1c2ccccc2nc(-c2cccs2)n1-c1ccccc1 | -2 | 0 | 0 | 2 | 0 | 3 | .
O=c1[nH]c2ccccc2n1C1CCN(C(CCc2ccccc2)c2nnnn2-c2ccc3c(c2)OCCO3)CC1 (stereo unspecified) | . | 0 | -1 | . | . | . | .
O=C(O)c1cc[c]([Hg][Cl])cc1 | -2 | 0 | 1 | 0 | 70* | 14 | .
